An excerpt weighted towards active compounds, which were near 1.4% of everything screened.
T cell modulator: T cell immune modulators affecting CD8 T cell-vesicle binding | 2C CD8+ T cell-vesicle binding, flow cytometry; stronger effect = lower value | response (vesicle binding), % at 7 µM | 0.068% of 330,000 active | AID 2052;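 active means response, share of CD8 T cells binding vesicles, and their 90th percentile fluorescence all below set limits, cut at about 80% in these data, passing the limit was not always enough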;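 further: values below 100% mean blocked vesicle binding to the CD8+ T cells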
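Incubation: binding step 1.5 h, 37 °C, antibody labelling 20 min, ice; system: murine 2C transgenic CD8+ T lymphocytes; technique: cytometric PE anti-B7-1 and Alexa647 anti-CD8 signals after 1% paraformaldehyde fixation; also added: QL9-charged Drosophila Ld/ICAM-1/B7-1 vesicles; control set: naked versus QL9-loaded vesicles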
Mot1-301 SUMO: inhibitors of SUMOylation pathway: yeast Mot1-301 growth rescue. S. cerevisiae Mot1-301 growth rescue, ATP luminescence, 38.5C; percent above DMSO median, 100 means doubled. growth rescue, % at 18.8 µM. 1% of 320,000 active;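 active means every valid replicate shows activation above 250% relative to neutral control wells; inactive means the rest, any valid replicate at or below 250%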;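 further: OY570 slx delta 5 strain wells were the positive control but not used for scaling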
JMJD2C inh: human JMJD2C demethylase inhibition; Q9H3R0; GST-JMJD2C(1-420) H3K9me3 demethylation, DELFIA europium; inhibition, % at 2.35 µM; 0.069% of 330,000 active; AID 2099;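 active means more than half of a compound's replicate wells show inhibition beyond 50%, single wells judged on their own value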;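 further: signal counts dimethyl H3K9 product captured on neutravidin plate; 0% = median of DMSO wells and 100% = 0.3 times that DMSO median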
Target sequence (Q9H3R0 1-420 limits assumed): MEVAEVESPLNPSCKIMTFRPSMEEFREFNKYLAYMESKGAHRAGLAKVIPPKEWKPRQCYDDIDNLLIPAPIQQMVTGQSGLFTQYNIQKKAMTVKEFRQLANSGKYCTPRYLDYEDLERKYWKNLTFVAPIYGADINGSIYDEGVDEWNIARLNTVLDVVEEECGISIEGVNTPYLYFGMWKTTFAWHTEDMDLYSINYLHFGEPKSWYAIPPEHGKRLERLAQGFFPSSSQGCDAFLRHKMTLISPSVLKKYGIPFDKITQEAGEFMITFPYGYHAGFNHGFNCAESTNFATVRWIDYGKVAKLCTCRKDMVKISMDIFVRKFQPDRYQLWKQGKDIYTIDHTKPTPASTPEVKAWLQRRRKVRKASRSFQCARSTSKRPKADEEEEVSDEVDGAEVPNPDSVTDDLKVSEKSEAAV
HIF activator: HIF pathway transcriptional activation | activation, % at 7.5 µM (by protocol) | AID 1910 | U2OS HRE-luciferase reporter, luminescence; normalized: DMSO 0%, desferrioxamine 100% | 0.32% of 300,000 active;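 active means mean activation of at least 10% of the iron chelator positive control signal, with at least half of replicates also reaching 10%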
Yeast Mot1 SUMO: SUMO pathway inhibitors in yeast Mot1-301 growth; 2,300 tested, under 10 active; AID 493004; shares compounds with Mot1-301 SUMO; S. cerevisiae Mot1-301 galactose growth, ATP luminescence, 24 h; -100 = growth of slx-deleted rescue strain; growth activity, percent, % at 42 µM;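 active means Signal drops as the depositor expects, and the fitted half-maximal dose is no more than ten times the top valid tested dose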;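 further: more negative values mean stronger growth rescue toward the control strain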
An asterisk follows results filed as active; i = inactive; / = not tested or not shown; + = active, no number; [ ] = dose if it differs, or a comment.

SMILES | T cell modulator | Mot1-301 SUMO | JMJD2C inh | HIF activator | Yeast Mot1 SUMO
CC(=O)N1N=C(c2ccc3ccccc3c2)OC1(C)C | 100.8 | 7.2 | 1.1 | 1.3 | /
CC(C)N(C(=O)c1ccc(C(=O)Nc2ccc([N+](=O)[O-])cc2)cc1)C(C)C | 606.1 | -18.0 | 17.1 | -0.2 | /
O=C(c1ccc(OC2CCN(CCc3ccccc3)CC2)cc1)N1CCCC1 | 168.6 | 608.3* | -8.9 | -0.3 | -0.4
Cc1nn(C)c(C)c1S(=O)(=O)N(CC(=O)NC1CCCCCC1)c1ccc(C(C)C)cc1 | 347.6 | -1.6 | -23.0 | -0.3 | /
CCOC(=O)c1cc(=O)c2c([N+](=O)[O-])ccc(OC)c2o1 | 364.8 | -13.8 | 5.4 | -0.5 | /
CC1(c2ccccc2)NC(=O)N(NC(=O)COC(=O)c2cc(Br)ccc2O)C1=O (centres undefined) | 560.0 | 15.4 | 0.0 | -0.3 | /
COc1ccc(-c2nc(/C=C3\C(C)=Nc4ccccc43)c(O)o2)cc1 | 264.4 | 11.8 | 10.5 | 1.6 | /
COc1cc(OC)cc(C(=O)N[C@H](C(=O)NCc2ccc(F)cc2)C(C)C)c1 | 97.1 | 6.9 | -5.6 | -0.7 | /
CCOc1ccc(CN2CCN(Cc3cccn3-c3cccnc3)CC2CCO)cc1 (centres undefined) | 195.6 | 6.4 | -4.4 | -0.5 | /
O=C(CSc1nc2ccccc2c(=O)n1CCCN1CCOCC1)NC12CC3CC(CC(C3)C1)C2 | 445.2 | -3.6 | 2.4 | -0.7 | /
COc1ccc(CC(NC(C)=O)C(=O)NC2CCN(C(=O)C3CCCCC3)CC2)cc1OC (centres undefined) | 293.8 | -4.0 | -1.0 | -0.2 | /
COc1cc(/C=N/n2cnnc2)ccc1OCc1ccccc1 | i | 540.0* | 0.3 | 2.2 | 0.6
Cc1ccc2nc(NC(=O)C3CCN(S(=O)(=O)c4cccnc4)CC3)sc2c1 | 196.1 | 774.5* | 3.4 | 0.2 | 0.3
O=C(CNC(=O)Cc1ccccc1)NCC(=O)OCC(=O)c1cccc2ccccc12 | 316.5 | 3.9 | 2.6 | -0.2 | /
CCCc1nn(C(=O)c2ccccc2)c2c1C(=O)CC(C)(C)C2 | 324.7 | -5.3 | -0.9 | 0.0 | /
CCS(=O)(=O)N1CCCC(C(=O)NCc2cccnc2)C1 (centres undefined) | 725.6 | 361.6* | -0.5 | -1.0 | 0.1
C=C(c1ccc(O)cc1)c1ccc(O)cc1 | 237.6 | 72.4 | 8.4 | 0.1 | /
Cc1ccc2nc(NC(=O)c3ccccn3)sc2c1 | i | -30.7 | 6.8 | -6.6 | /
COc1ccc(Cl)cc1NC(=O)Nc1ccc(C(=O)N2CCOCC2)cc1 | 286.5 | -7.5 | -0.8 | 0.7 | /
CC(=O)c1c(N2CCN(c3cccc(Cl)c3)CC2)nc(=S)n(-c2ccccc2)c1C | 590.2 | 1.6 | -0.6 | / | /
Cc1cc(NC(=O)CCC(=O)N(CCC(C)C)C(C(=O)NC2CCCC2)c2ccccc2C)no1 (centres undefined) | 357.8 | 20.7 | 1.0 | -0.1 | /
O=C(COc1ccc([N+](=O)[O-])cc1Cl)N1CCc2ccccc21 | 420.8 | 2.6 | 2.7 | / | /
Cc1ccccc1-c1nc(CN2CCCC(C(=O)NCc3cccnc3)C2)c(C)o1 (centres undefined) | 438.7 | + | 0.3 | -0.4 | -0.1
Cc1ccccc1-c1nc(CN2CCCC(C(=O)NCCCN3CCOCC3)C2)c(C)o1 (centres undefined) | 242.7 | 128.2 | -25.9 | -0.6 | /
CC(C)C(=O)NC(c1cccc([N+](=O)[O-])c1)c1ccc2cccnc2c1O (centres undefined) | 100.9 | 12.5 | -1.9 | 94.5* | /
SMILES | T cell modulator | Mot1-301 SUMO | JMJD2C inh | HIF activator | Yeast Mot1 SUMO
COc1ccccc1-c1cc(C(F)(F)F)nc(S(=O)(=O)CCCC(=O)NCc2ccc(F)cc2)n1 | 625.3 | 7.4 | -3.6 | 26.2* | /
COc1ccc(-c2cc(C(F)F)n3ncc(C(=O)N4CCc5ccccc54)c3n2)cc1 | 309.5 | -5.8 | -2.2 | 1.1 | /
COc1cccc(/C=N/Nc2ncnc3scc(-c4ccccc4)c23)c1O | 100.3 | -2.1 | 9.5 | 104.8* | /
ONC=Nc1cccc2nonc12 | 214.4 | 7.7 | 14.7 | 11.8* | /
Oc1ccccc1N=Nc1nc(-c2ccccc2)c(-c2ccccc2)[nH]1 | 272.6 | 120.1 | -2.6 | 220.2* | /
COc1ccc(CN2CCC(=O)N([C@H](CO)c3ccccc3)CC2)cc1 | 298.5 | 3.7 | -9.2 | -1.2 | /
O=C(N/N=C1/CCSC1)c1cc(Br)ccc1O | 215.8 | -5.5 | -0.3 | 0.2 | /
O=C(Cn1cnc2ccccc2c1=O)c1ccc(OC(F)F)cc1 | 298.4 | 512.6* | -8.0 | 2.1 | -0.1
C=CCOc1ccc(/C=C2\SC(N)=NC2=O)cc1OC | 303.6 | 0.4 | 2.4 | 11.8* | /

Screening data as filed in PubChem.
